We go through one compound from ChEMBL document CHEMBL5678802, “Small-molecule p21-activated kinase inhibitor PF-3758309 is a potent inhibitor of oncogenic signaling and tumor growth” (Proc Natl Acad Sci U S A, 2010).

pIC50, pKi: −log10 of the molar value.

The target in series [1] is Tyrosine-protein kinase Yes (Homo sapiens, UniProt P07947). Put plainly: Inhibition of human YES1 in presence of ATP relative to control. Conditions: concentration not given here.
Series [2] concerns the target T1, AMP-activated protein kinase (AMPK) alpha-1/beta-1/gamma-1 (Homo sapiens, UniProt P54619+Q13131+Q9Y478). Put plainly: Inhibition of human AMPK alpha1/beta1/gamma1 in presence of ATP. The format is protein-complex assay.
Series [3] has as its system Capan-2. Put plainly: Antiproliferative activity against human Capan-2 cells assessed as inhibition of cell proliferation incubated for 3 days by CellTiter-Glo Luminescent Cell Viability Assay. The format is functional, cell-based. The settings on record: Capan-2, 72 h. Summed up:
(§1)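 Cancer cell lines seeded in 384-well plates on day 1; compound added on day 2 and left for 3 days. On day 5 all medium was aspirated, and viable cells were quantified by CellTiter-Glo luminescence, which measures cellular ATP. Dose-dependent effects on proliferation were determined.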

For series [4], the target named is Ribosomal protein S6 kinase alpha-2 (Homo sapiens, UniProt Q15349). Put plainly: Inhibition of human RSK3 in presence of ATP relative to control. Conditions: concentration not given here.
Sequence of Ribosomal protein S6 kinase alpha-2 (Q15349 whole entry): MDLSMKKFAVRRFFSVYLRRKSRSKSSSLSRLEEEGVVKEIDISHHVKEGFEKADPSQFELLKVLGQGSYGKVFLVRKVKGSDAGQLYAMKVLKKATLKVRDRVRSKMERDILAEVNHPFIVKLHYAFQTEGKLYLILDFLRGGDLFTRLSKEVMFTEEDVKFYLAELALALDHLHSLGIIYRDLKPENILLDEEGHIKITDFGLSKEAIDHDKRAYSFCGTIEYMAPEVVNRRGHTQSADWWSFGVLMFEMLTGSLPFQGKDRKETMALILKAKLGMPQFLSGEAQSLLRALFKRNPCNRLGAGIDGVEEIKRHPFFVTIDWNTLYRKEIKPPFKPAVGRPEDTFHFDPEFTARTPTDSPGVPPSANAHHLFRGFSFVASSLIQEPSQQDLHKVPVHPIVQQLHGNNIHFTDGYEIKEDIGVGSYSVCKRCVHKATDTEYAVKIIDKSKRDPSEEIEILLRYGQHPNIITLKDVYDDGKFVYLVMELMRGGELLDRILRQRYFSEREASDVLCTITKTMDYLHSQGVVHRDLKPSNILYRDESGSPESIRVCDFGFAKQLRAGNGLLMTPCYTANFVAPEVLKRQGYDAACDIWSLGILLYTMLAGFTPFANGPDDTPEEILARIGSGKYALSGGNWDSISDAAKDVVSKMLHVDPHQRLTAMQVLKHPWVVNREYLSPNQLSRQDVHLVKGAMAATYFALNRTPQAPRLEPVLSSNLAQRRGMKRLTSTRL
The subject of series [5] is NCI-H1838. Put plainly: Antiproliferative activity against human NCI-H1838 cells assessed as inhibition of cell proliferation incubated for 3 days by CellTiter-Glo Luminescent Cell Viability Assay. The format is functional, cell-based. The settings on record: NCI-H1838, 72 h. The method in brief: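 Cells of each line were plated in 384-well plates on day 1 and exposed to compound from day 2 for 3 days. On day 5 all medium was aspirated. Viable cell number was read by CellTiter-Glo luminescence, which quantifies cellular ATP.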
In general terms: ATP-based viability assays read luminescence as a measure of living cells.

Series [6] relates to HCT-116. Put plainly: Antitumor activity against human HCT-116 cells xenografted in nude mouse assessed as inhibition of [3H]FLT uptake at 25 mg/kg, po administered once a day for 6 day and measured after 2 hrs post [3H]FLT administration by scintillation counter analysis relative to control. Format: functional. The settings on record: HCT-116, 144 h. Summed up:
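HCT116 xenograft mice (tumors 300–350 mm3, n = 5 per group) received oral vehicle or compound, with harvests on days 2, 3 and 6. Isoflurane-anesthetized mice were given [3H]FLT (15 nCi/g, i.p.) 2 h before killing. Tumor and liver were weighed, solubilized and scintillation-counted. SUV = C/(ID/W), and uptake is reported as the tumor-to-liver SUV ratio.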

Series [7] has as its target T2, Serine/threonine-protein kinase D1 (Homo sapiens, UniProt Q15139).
T2 sequence (Q15139 whole entry): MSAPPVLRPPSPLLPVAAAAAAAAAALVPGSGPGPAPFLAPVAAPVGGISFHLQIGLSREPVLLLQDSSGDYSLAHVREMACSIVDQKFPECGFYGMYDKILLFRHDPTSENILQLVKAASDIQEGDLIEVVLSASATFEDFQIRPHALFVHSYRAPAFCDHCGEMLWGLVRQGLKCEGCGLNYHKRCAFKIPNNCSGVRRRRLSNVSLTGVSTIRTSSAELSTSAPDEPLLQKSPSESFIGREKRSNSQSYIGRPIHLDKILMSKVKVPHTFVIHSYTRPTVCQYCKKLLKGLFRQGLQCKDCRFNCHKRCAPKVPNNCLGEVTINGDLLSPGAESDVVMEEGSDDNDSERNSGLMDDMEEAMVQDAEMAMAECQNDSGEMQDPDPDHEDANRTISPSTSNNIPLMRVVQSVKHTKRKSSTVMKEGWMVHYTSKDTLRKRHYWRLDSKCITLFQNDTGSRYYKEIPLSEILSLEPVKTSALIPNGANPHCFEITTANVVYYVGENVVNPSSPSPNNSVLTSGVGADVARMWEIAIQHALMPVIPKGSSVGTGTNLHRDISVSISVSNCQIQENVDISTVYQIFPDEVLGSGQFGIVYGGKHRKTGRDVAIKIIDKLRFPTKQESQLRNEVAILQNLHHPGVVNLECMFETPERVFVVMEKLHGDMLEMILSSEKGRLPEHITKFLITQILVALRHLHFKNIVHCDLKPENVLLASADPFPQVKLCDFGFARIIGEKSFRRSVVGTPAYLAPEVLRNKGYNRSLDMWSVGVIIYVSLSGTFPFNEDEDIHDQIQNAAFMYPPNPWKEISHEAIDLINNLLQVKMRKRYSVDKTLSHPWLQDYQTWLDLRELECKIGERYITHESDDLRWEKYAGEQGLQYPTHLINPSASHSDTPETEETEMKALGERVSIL
Put plainly: Inhibition of human PKCmu in presence of ATP by cellular assay.

Series [8] deals with HCT-116. Briefly: Antiproliferative activity against human HCT-116 cells assessed as inhibition of cell proliferation incubated for 3 days by CellTiter-Glo Luminescent Cell Viability Assay. The format is functional, cell-based. The settings on record: HCT-116, 72 h. The method in brief: as §1
Series [9] in a line: Drug exposure in nude mouse xenografted with human HCT-116 cells at 1.1 to 3.3 mg/kg, sc administered for 6 days. The format is ADME, organism-based. Conditions: in vivo, dose 1.1-3.3 mg/kg, time 6 day, read-out: Drug uptake.
The test system of series [10] is HCT-116. Put plainly: Induction of cell cycle arrest in human HCT-116 cells assessed as accumulation of cells at sub G1 phase at 100 nM measured after 48 hrs by fluorescence activated cell sorter analysis (reference value: 1.84%). Format: functional.
Series [11] concerns the target Tyrosine-protein kinase Fgr (Homo sapiens, UniProt P09769). Put plainly: Inhibition of human FGR in presence of ATP.
Series [12] in a line: Drug concentration in nude mouse plasma xenografted with human HCT-116 cells at 1.1 mg/kg administered via pump for 9 days by LC-MS/MS analysis. The format is ADME, organism-based. Conditions: time 9 day. Background: In xenograft studies the graft and the host belong to different species.
In series [13] the test system is Calu-6. Briefly: Antiproliferative activity against human Calu-6 cells assessed as inhibition of cell proliferation incubated for 3 days by CellTiter-Glo Luminescent Cell Viability Assay. The settings on record: Calu-6, 72 h. Format: functional, cell-based. The method in brief: as §1
The subject of series [14] is HT-29. Put plainly: Antiproliferative activity against human HT-29 cells assessed as inhibition of cell proliferation incubated for 3 days by CellTiter-Glo Luminescent Cell Viability Assay. Format: functional, cell-based. The settings on record: HT-29, 72 h. The method in brief: as §1
The test system of series [15] is NCI-H1666. Put plainly: Inhibition of anchorage independent cell growth in human NCI-H1666 cells incubated for 6 days by Alamar blue reagent based fluorescence plate reader analysis. Format: functional. The settings on record: NCI-H1666, 144 h. On the technique in general: Resazurin is reduced to fluorescent resorufin, in cell work by metabolically active cells.

Series [16] in a line: Drug concentration in nude mouse plasma xenografted with human HCT-116 cells at 0.12 mg/kg administered via pump for 9 days by LC-MS/MS analysis. The format is ADME, organism-based. Conditions: time 9 day.
The subject of series [17] is BT-549. Put plainly: Antiproliferative activity against human BT-549 cells assessed as inhibition of cell proliferation incubated for 3 days by CellTiter-Glo Luminescent Cell Viability Assay. Format: functional, cell-based. The settings on record: BT-549, 72 h. The method in brief:
as §1

For series [18], the target named is Ribosomal protein S6 kinase alpha-1 (Homo sapiens, UniProt Q15418). Put plainly: Inhibition of human RSK1 in presence of ATP by cellular assay.
Sequence of Ribosomal protein S6 kinase alpha-1 (Q15418 whole entry): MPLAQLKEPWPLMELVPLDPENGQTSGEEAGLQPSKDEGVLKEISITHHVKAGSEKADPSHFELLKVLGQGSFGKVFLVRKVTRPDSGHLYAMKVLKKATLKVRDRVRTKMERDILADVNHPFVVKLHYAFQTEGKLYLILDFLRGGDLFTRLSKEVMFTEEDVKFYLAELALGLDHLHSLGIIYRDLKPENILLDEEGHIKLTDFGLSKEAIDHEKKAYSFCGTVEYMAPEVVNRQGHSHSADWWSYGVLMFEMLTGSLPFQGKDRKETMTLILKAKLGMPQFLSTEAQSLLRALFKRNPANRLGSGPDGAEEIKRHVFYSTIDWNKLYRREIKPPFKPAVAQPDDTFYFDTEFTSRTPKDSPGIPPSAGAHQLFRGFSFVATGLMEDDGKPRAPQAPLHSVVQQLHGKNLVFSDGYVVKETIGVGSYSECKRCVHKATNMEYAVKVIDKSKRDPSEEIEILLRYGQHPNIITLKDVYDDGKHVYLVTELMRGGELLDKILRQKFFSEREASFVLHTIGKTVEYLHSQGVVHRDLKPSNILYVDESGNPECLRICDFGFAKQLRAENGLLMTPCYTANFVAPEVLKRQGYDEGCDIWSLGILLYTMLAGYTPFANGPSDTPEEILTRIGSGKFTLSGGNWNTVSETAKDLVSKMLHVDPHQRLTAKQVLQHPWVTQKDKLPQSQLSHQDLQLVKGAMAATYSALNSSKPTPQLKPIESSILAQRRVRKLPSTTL
In series [19] the test system is COLO 205. Put plainly: Inhibition of anchorage independent cell growth in human COLO 205 cells incubated for 6 days by Alamar blue reagent based fluorescence plate reader analysis. The format is functional. Conditions: COLO 205, 144 h. Summed up: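 Soft-agar colony formation: bottom layer 0.5% agar (2× DMEM with 1% agarose, 1:1), top layer 0.35% agar holding 4,000 cells; layers set 20–30 min at room temperature, then 1× DMEM containing compound added on top. Incubated 6 days; Alamar blue added and fluorescence read at 540 nm.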

Series [20] has as its target T1, AMP-activated protein kinase (AMPK) alpha-1/beta-1/gamma-1. Briefly: Inhibition of human AMPK alpha1/beta1/gamma1 assessed as inhibition constant in presence of ATP. The format is protein-complex assay.

T1 sequence (P54619 whole entry): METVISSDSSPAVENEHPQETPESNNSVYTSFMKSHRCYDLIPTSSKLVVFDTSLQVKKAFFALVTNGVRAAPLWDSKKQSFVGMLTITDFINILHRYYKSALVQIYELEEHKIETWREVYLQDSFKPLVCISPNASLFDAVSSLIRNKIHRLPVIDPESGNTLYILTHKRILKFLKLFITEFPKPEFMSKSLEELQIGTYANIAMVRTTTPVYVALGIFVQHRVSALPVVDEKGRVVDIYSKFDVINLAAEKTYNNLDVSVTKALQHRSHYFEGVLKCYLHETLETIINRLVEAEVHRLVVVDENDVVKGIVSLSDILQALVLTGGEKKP
T1 sequence (Q9Y478 whole entry): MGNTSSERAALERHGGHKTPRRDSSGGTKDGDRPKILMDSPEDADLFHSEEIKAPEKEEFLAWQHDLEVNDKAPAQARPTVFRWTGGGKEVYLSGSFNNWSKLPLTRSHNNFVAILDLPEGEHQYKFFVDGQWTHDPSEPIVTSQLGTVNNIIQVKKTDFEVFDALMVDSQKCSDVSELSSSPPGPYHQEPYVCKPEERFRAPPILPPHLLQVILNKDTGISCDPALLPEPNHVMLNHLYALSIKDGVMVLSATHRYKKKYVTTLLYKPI
T1 sequence (Q13131 whole entry): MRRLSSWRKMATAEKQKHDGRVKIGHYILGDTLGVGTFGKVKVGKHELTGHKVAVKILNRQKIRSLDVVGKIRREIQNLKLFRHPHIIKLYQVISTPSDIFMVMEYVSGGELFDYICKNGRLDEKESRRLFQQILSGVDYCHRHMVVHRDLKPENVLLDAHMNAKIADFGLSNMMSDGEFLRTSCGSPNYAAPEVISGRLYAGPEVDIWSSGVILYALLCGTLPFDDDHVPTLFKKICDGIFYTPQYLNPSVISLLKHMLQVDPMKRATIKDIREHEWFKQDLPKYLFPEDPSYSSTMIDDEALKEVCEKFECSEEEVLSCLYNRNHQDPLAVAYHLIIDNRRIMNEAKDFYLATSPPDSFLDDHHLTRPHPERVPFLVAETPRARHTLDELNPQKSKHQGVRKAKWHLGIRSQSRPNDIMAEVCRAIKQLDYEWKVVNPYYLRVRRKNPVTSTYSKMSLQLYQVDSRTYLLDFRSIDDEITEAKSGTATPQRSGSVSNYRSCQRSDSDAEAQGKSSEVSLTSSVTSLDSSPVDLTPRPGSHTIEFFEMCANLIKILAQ
Sequence of Tyrosine-protein kinase Yes (P07947 2-543 limits assumed): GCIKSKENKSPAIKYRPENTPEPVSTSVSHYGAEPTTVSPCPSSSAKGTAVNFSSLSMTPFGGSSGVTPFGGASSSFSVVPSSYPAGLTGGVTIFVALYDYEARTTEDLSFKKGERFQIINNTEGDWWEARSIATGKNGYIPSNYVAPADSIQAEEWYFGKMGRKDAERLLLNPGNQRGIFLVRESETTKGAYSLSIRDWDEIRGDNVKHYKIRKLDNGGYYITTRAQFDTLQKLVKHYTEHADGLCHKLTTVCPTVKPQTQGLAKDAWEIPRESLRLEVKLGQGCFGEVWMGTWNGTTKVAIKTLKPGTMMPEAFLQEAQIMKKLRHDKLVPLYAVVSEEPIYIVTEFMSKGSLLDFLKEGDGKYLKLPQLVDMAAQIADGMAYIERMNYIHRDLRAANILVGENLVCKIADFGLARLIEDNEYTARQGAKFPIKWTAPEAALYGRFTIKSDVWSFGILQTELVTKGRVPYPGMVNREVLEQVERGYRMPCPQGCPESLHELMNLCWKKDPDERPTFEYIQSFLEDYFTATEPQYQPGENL
Sequence of Tyrosine-protein kinase Fgr (P09769 whole entry): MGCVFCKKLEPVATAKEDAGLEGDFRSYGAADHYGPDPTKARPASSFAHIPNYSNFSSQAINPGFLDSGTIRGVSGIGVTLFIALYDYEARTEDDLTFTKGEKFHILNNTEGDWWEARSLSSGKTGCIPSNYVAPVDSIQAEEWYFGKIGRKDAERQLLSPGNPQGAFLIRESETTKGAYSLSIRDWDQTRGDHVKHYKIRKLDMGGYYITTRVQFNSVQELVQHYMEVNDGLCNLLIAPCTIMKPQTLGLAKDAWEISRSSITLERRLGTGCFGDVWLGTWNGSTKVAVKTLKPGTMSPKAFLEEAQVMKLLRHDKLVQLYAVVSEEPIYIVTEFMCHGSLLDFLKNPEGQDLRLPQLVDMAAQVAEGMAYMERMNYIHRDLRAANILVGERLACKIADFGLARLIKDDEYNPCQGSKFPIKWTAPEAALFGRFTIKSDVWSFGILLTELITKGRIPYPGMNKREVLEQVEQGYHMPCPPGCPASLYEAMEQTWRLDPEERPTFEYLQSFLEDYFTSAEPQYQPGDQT

One may read the inhibition as the change of the read-out against control, counted positive when it falls. By pIC50 is commonly meant the negative decadic logarithm of the IC50, by convention in mol/L. Usually inhibition in vivo stands for the change of the read-out against control, counted positive when it falls. By pKi is commonly meant −log10 of the Ki, conventionally taken in molar units. In the case of `Cc1nc(Nc2n[nH]c3c2CN(C(=O)N[C@H](CN(C)C)c2ccccc2)C3(C)C)c2sccc2n1` [PF-03758309], the inhibition was determined as 92% in [1] and 98% in series [4]. The pIC50 in series [2] is 9.00; in series [3], 6.87; in series [5], 8.26; in [7] it was 5.55; in series [8], 8.62; in series [11], 7.63. In addition, the negative logarithm of the IC50 (pIC50) in series [13] is 8.14; in series [14], 8.37; in series [15] it was 8.20; in series [17] it was 9.39; in series [18], 6.27; in [19] it was 6.85. In series [6], the inhibition in vivo at 25 mg/kg amounted to 43.1%. The concentration at 144 h in series [9] amounted to 0.14 nM. Further, the Activity in series [10] came out at 12.43%. The results for the concentration at 216 h in series [12] and in series [16] were 5.6 ng/mL and 0.56 ng/mL, respectively. The pKi in [20] is 8.30.
